Active and inactive are the calls of the source. No cut-off for these calls is given here.
Experiments:
Bos taurus [1] = organism: Bos taurus; experiment: Inhibition of bovine tubulin polymerization at 1 uM measured every 30 secs for 2 hrs by turbidity method
Summary of the method: (§1)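 Kit-based turbidity assay with tubulin at 26.7 μM (2.94 mg/mL) in G-PB buffer (polymerization buffer, GTP, glycerol), assembled on ice. Compound stocks in DMSO diluted in water to give 1 or 10 μM. A350 read every 30 s for 2 h at 37 °C. Nocodazole and DMSO (1.43% or 0.14% v/v) as controls. Duplicate assays. Area under curve compared by one-way ANOVA with Bonferroni post-test.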

Bos taurus [2] = organism: Bos taurus; experiment: Inhibition of bovine tubulin polymerization assessed as lag time for tubulin polymerization at 1 uM measured every 30 secs for 2 hrs by turbidity method; summary of the method: as §1
Bos taurus [3] = organism: Bos taurus; experiment: Inhibition of bovine tubulin polymerization at 10 uM measured every 30 secs for 2 hrs by turbidity method; summary of the method: as §1
MCF7 [4] = experiment: Cytotoxicity against human MCF7 cells after 72 hrs by MTS/PMS assay; type: functional, cell-based; conditions: for IC50: MCF7, 72 h
Summary of the method: (§2)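 MCF-7 cells grown in DMEM with 10% heat-inactivated FBS, penicillin, streptomycin, L-glutamine and MEM NEAA at 37 °C, 5% CO2. Seeded at 5000 cells/well. After 24 h, given fresh medium plus compound (DMSO stock diluted in DPBS; final 0–10 μM) for 72 h. Then serum-free medium with MTS/PMS for 1 h at 37 °C. A490 read, viability as % of untreated cells. IC50 read graphically. Six replicates, three independent experiments.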

MCF7 [5] = experiment: Cytotoxicity against human MCF7 cells assessed as cell viability at 5 to 10 uM after 72 hrs by MTS/PMS assay relative to control; type: functional; summary of the method: as §2

inhibition (Bos taurus [1])	TIME (Bos taurus [2])	inhibition (Bos taurus [3])	SMILES	Activity (MCF7 [4])	IC50 (MCF7 [4])	Activity (MCF7 [5])
Active	0.25 to 0.333 h	inactive	CCCCC/C=C\C/C=C\C/C=C\C/C=C\CCCC(=O)Oc1cc(/C=C\c2cc(OC)c(OC)c(OC)c2)ccc1OC	Dose-dependent effect	700 nM	–
Active	0.25 to 0.333 h	inactive	CC/C=C\C/C=C\C/C=C\CCCCCCCC(=O)Oc1cc(/C=C\c2cc(OC)c(OC)c(OC)c2)ccc1OC	–	> 10000 nM	65 - 75%
Active	0.25 to 0.333 h	inactive	CCCCC/C=C\C/C=C\CCCCCCCC(=O)Oc1cc(/C=C\c2cc(OC)c(OC)c(OC)c2)ccc1OC	–	> 10000 nM	65 - 75%

SMILES	inhibition (Bos taurus [1])	TIME (Bos taurus [2])	inhibition (Bos taurus [3])	Activity (MCF7 [4])	IC50 (MCF7 [4])	Activity (MCF7 [5])
COc1ccc(/C=C\c2cc(OC)c(OC)c(OC)c2)cc1O [COMBRETASTATIN A4]	Active	–	–	–	200 nM	–
